Laboratory results from article PMC9835613 (Chemosphere, 2022).
“And” between values parts separate entries of the source, which are not always exact repeats. Equal entries are not always repeated. Marks after values point to notes of the source that are not given here.

Key:
zebrafish metabolome = experiment: Non-targeted LC-HRMS metabolomics of TCDD-exposed embryos; assay type: in vivo, zebrafish (Danio rerio); conditions: TCDD exposed vs DMSO
Method in brief: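 Embryos given a 1-h exposure at 4 hpf to 50 ppt or 10 ppb test compound, or matched DMSO, pooled (40 and 7 embryos respectively) at 24, 48 and 72 hpf. LC-HRMS used HILIC (25 °C) and C18 (60 °C) columns with 2 mM ammonium acetate/acetonitrile gradients, in negative and positive ion modes.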

zebrafish = experiment: Survival of embryos after TCDD exposure; assay type: in vivo, zebrafish (Danio rerio); conditions: TCDD-exposed groups at 72 hpf; control (DMSO) 96.4%, p = 0.49
[1] = ref Burkhard and Kuehl, 1986; cited from earlier work
[2] = TCDD body burden and elimination in embryos, GC-HRMS; assay type: in vivo, zebrafish (Danio rerio); conditions: for body burden relative to the 50 ppt dose: 24 hpf; for Concentration of TCDD detected per embryo (body burden): 1 h at 4 hpf, mean; for half-life: zebrafish, whole embryo (pooled embryos), other: waterborne exposure
Method in brief: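 AB zebrafish embryos, screened at 3 hpf, exposed at 4 hpf (20 per 2 mL egg water) for 1 h to 50 ppt, 1 ppb or 10 ppb test compound (DMSO stock diluted 1:1000) or paired DMSO, then raised in fresh egg water at 28.5 °C. Dechorionated at 24 hpf. Pooled embryos (7 at 1 and 10 ppb) snap-frozen at 24, 48 and 72 hpf.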

SMILES: Clc1cc2c(cc1Cl)Oc1cc(Cl)c(Cl)cc1O2 [TCDD, 2,3,7,8-tetrachlorodibenzo-p-dioxin]
- upregulation of 3a, 7a-Dihydroxy-5b-cholestane (zebrafish metabolome; bile acid biosynthesis pathway): 1.01 fold
- decrease of the dihydrotestosterone peak (zebrafish metabolome; every 24 h): 6.02 fold
- downregulation of androsterone (zebrafish metabolome; every 24 h): 0.363 fold
- upregulation of pregnenolone (zebrafish metabolome; every 24 h): 0.529 fold
- downregulation of L-Glutamic acid (glutamate) (zebrafish metabolome; over time): 0.30 fold
- downregulation of dopamine (zebrafish metabolome; over time): 0.66 fold
- downregulation of gamma-aminobutyric acid (GABA) (zebrafish metabolome; over time): 0.32 fold
- average survival rate (zebrafish): 96.3%
- Kow [1]: 7.02
- body burden relative to the 50 ppt dose ([2]; 1 ppb exposure vs 50 ppt exposure): approximately 3 times
- Concentration of TCDD detected per embryo (body burden) ([2]; 1 ppb waterborne exposure, 48 HPF): 12.7 pg/embryo
- Concentration of TCDD detected per embryo (body burden) ([2]; 1 ppb waterborne exposure, 72 HPF): 4.30* pg/embryo
- body burden relative to the 50 ppt dose ([2]; 10 ppb exposure vs 50 ppt exposure): approximately 4.45 times
- Concentration of TCDD detected per embryo (body burden) ([2]; 10 ppb waterborne exposure, 24 HPF): 26.6 ± 1.2 pg/embryo and 38.0 ± 4.34 pg/embryo and 38.0* pg/embryo
- Concentration of TCDD detected per embryo (body burden) ([2]; 10 ppb waterborne exposure, 48 HPF): 14.7 pg/embryo
- Concentration of TCDD detected per embryo (body burden) ([2]; 10 ppb waterborne exposure, 72 HPF): 9.78* pg/embryo
- Concentration of TCDD detected per embryo (body burden) ([2]; 50 ppt waterborne exposure, 48 HPF): 5.27 pg/embryo
- Concentration of TCDD detected per embryo (body burden) ([2]; 50 ppt waterborne exposure, 72 HPF): 0.407 pg/embryo
- half-life ([2]; 1 ppb): 32.7 h
- half-life ([2]; 10 ppb): 10.7 h
